# According to PMC2635062 (Cancer research, 2009):
# Read-outs that look alike come from different tables or passages of the source.
# Assays:
# [1] = system: MRC5, WI-38 and IMR-90 normal lung fibroblast cell lines; experiment: Caspase Glo 3/7 assay, normal lung fibroblasts; format: cell-based, human; conditions: control, 1 microM for 72 hours
# [2] = system: SiHa cells; experiment: Caspase Glo 3/7 assay, SiHa; format: cell-based, human; conditions: 10 or 30 μM with 50 nM compound 3, 72 hours
# [3] = system: SKNSH; experiment: CellTiter-Glo cytotoxicity assay, SKNSH; format: cell-based; conditions: Homo sapiens, SK-N-SH
# Procedure, shortened: (§1)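 About 5,000 cells/well were dosed either continuously or for a 1 h pulse. After the pulse, cells were washed with pre-warmed medium and kept drug-free. Viability was read by CellTiter-Glo luminescence 72 h after dosing began. IC50 was the half-maximal growth-inhibiting concentration.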
# [4] = system: cancer cell lines; experiment: CellTiter-Glo cytotoxicity assay, cancer cell lines in general; format: cell-based, human
# Procedure, shortened: as §1
# [5] = system: HCT-116; experiment: CellTiter-Glo cytotoxicity assay, HCT-116; format: cell-based; conditions: Homo sapiens
# Procedure, shortened: as §1
# [6] = system: various cancer cell lines; conditions: read-out: IC50 against various cancer cell lines; in vitro; cited from earlier work
# [7] = system: SiHa; experiment: CellTiter-Glo cytotoxicity assay, SiHa; format: cell-based; conditions: Homo sapiens
# Procedure, shortened: as §1
structure (smiles),measurement,setting,value
CN[C@@H]1C[C@H]2O[C@@](C)([C@@H]1OC)n1c3ccccc3c3c4c(c5c6ccccc6n2c5c31)C(=O)NC4 [staurosporine],Caspase 3/7 activation,[1],dramatic induction of caspases
Cc1ccc(C(=O)Cn2c3c(sc2=N)CCCC3)cc1 [pifithrin-alpha],Effect on compound 3-induced apoptosis (caspase 3/7),[2],blocked compound 3-induced apoptosis
CCC(=C/[C@H](C)C/C=C/C(C)=C/[C@@H](C)C(=O)[C@@H](C)[C@H](O)[C@@H](C)C/C(C)=C/C(=O)O)/C=C/[C@@H]1OC(=O)C=C[C@@H]1C [Leptomycin B],IC50,"[3]; 72 h, read-out: SKNSH (IC50 nM) 72h",0.4 nM
same,IC50,[3]; read-out: SKNSH (IC50 nM) 1h,4.1 nM
same,IC50,"[4]; Homo sapiens, read-out: IC50, one hour exposure",< 5 nM
same,"IC50, 72 hour exposure","[4]; most cancer cell lines, 72 hour exposure",sub-nanomolar
same,IC50,"[5]; HCT-116, 72 h, read-out: HCT-116 (IC50 nM) 72h",0.3 nM
same,IC50,"[5]; HCT-116, read-out: HCT-116 (IC50 nM) 1h",4.3 nM
same,IC50,[6],0.1 to 10 nM
same,IC50,"[7]; 72 h, read-out: SiHa (IC50 nM) 72h",0.4 nM
same,IC50,[7]; read-out: SiHa (IC50 nM) 1h,2.1 nM
